Results from article PMC2773749 (Biochemistry, 2009).

Legend:
[1] = target: β-lactamase (Enterobacter cloacae, UniProt P05364); assay: β-Lactamase promiscuous inhibitor assay; type: biochemical; details: in the absence of Triton X-100
[2] = target: T1, K18PL tau (Homo sapiens, UniProt P10636, P618L); assay: Primary qHTS K18PL tau fibrillization, ThT fluorescence readout; type: biochemical; details: for 1° ThT Screen Curve class / 1° ThT Screen Log IC50: ThT fluorescence; for 1° ThT Screen Log IC50: printed as Log IC50; for 1° ThT Screen % Inhib: maximum % inhibition of ThT fluorescence
T1 sequence (P10636 561-686 P618L): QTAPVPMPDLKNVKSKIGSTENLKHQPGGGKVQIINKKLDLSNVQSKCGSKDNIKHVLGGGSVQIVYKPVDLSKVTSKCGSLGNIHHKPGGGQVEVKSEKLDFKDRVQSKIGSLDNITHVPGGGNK
Method in brief: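 Screen used K18PL tau (15 µM) with Alexa Red-labelled K18PL and 40 µM heparin stock, plus compound at six five-fold dilutions (56 µM–18 nM), run 6 h at 37°C. ThT was added (12.5 µM final, 100 mM glycine pH 8.5) for 1 h at room temperature; read ex 450/em 510 nm. Percent inhibition was computed versus median K18KD and DMSO controls, then pattern-corrected, with concentration-response curves fitted and classified. Single determinations per concentration.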

[3] = target: T1, K18PL tau; assay: Primary qHTS K18PL tau assembly, fluorescence polarization; type: biochemical; details: for 1° FP Screen Log IC50: printed as Log IC50; for 1° FP Screen % Inhib: maximum % inhibition of FP
Method in brief: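 K18PL (30 µM stock with 0.24 µM Alexa Red-labelled K18PL) received compound at six five-fold dilutions (56 µM–18 nM), then heparin, and incubated 6 h at 37°C. FP was read after ThT (ex 555, em 632 nm, P/S channels); mP = 1000*(S−G*P)/(S+G*P), G = 1. Inhibition was normalised to non-fibrillizing K18KD and DMSO wells, pattern-corrected, and curve-fitted and classified. Single determinations.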

[4] = Activity in other PubChem / NIH Chemical Genomics Center screens
[5] = Alexa Red total fluorescence; details: percent inhibition of Alexa Red total fluorescence
Method in brief: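 Alexa Red total fluorescence was computed from the qHTS FP S and P channel readings as TF = S + 2*P. It was expressed as a percentage of the DMSO control value, with values >30% flagged as potential fluorescence interference.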

[6] = target: T1, K18PL tau; assay: Repeat K18PL tau ThT fluorescence assay; type: biochemical; details: repeat testing of screening hits, maximum percent inhibition
Method in brief: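 Retesting of K18PL heparin-induced fibrillization used duplicate samples at each concentration, with the highest tested concentration 80 µM. ThT was read at 12.5 µM final in 100 mM glycine, pH 8.5, with excitation 450 nm and emission 510 nm. IC50 and percent inhibition at the top concentration were derived.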

[7] = target: full-length tau40 (Homo sapiens, UniProt P10636); assay: Tau40 ThT fluorescence assay; type: biochemical; details: inhibition of ThT fluorescence, compound 50 µM
Chain of full-length tau40 (P10636 1-441 isoform P10636-8): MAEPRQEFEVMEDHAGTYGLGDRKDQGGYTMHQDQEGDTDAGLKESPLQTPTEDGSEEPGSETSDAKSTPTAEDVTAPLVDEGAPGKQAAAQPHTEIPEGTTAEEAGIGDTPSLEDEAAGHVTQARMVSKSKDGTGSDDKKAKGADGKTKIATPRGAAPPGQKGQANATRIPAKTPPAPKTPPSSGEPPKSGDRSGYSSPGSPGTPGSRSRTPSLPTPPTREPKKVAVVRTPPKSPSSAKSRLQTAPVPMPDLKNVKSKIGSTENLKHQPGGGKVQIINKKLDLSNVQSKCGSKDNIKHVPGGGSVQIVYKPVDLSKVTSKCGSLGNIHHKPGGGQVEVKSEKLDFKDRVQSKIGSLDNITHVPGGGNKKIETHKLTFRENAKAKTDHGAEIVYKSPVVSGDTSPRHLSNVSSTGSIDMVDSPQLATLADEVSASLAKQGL

[8] = target: T1, K18PL tau; assay: K18PL tau centrifugation; type: biochemical; details: compound 100 µM, Table 1 hits
Method in brief: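 Heparin-induced K18PL fibrillization was run with test compound at a single concentration of 100 µM or with DMSO vehicle, then centrifuged to sediment fibrils. Supernatant and pellet fractions were analysed by SDS-PAGE, and the percentage of tau remaining in the soluble fraction was determined.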

[9] = target: Tau40 (Homo sapiens, UniProt P10636); assay: SEC of Tau40 fibrillization reaction post-centrifugation supernatants; type: biochemical; details: 50 µM MLS000062428
Chain of Tau40 (P10636 1-441 isoform P10636-8): as above
Method in brief: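 Tau40 (50 µM) was incubated with heparin (20 µM) ± test compound in 100 mM sodium acetate, pH 7.0, for 5 days at 37°C. A no-heparin control was included. Reactions were spun at 40,000 g for 30 min, and supernatants were run on Superdex 200 at 0.4 ml/minute. Void volume was set by blue dextran, with BSA and cytochrome c as markers.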

[10] = target: tau-mediated MT assembly (K18 tau, bovine brain tubulin) (Homo sapiens, UniProt P10636); assay: Tau-mediated MT assembly assay; type: biochemical; details: 50 µM compound, 40 µM K18, 30 µM tubulin
Chain of tau-mediated MT assembly (K18 tau, bovine brain tubulin) (P10636 561-686): as the sequence (P10636 561-686 P618L) above, with L58P counted along it

Chain of β-lactamase (P05364 21-381): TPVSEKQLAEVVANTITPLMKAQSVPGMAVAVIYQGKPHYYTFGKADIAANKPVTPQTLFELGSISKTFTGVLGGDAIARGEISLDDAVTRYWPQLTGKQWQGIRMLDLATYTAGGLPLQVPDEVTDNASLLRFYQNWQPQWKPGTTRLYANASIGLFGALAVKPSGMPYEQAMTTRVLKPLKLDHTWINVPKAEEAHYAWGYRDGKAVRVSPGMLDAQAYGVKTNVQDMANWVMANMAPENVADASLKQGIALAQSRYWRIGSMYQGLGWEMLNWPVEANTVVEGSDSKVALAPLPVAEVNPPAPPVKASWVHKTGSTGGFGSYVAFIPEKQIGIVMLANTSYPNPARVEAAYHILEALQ

SMILES | 1° ThT Screen Curve class [2] | 1° ThT Screen Log IC50 [2] | 1° ThT Screen % Inhib [2] [%] | 1° FP Screen Log IC50 [3] | promiscuity in other screens [4] | Repeat ThT Assay % Inhib [6] [%] | also measured
NS(=O)(=O)c1cc(C(=O)O)c(NCc2ccco2)cc1Cl [Furosemide] | – | – | – | – | – | – | β-lactamase inhibition [1]: 3%
CCOC(=O)c1nn(-c2ccccc2)c(=O)c2c(N)scc12 [MLS000034832] | 2.1 | −5.0 | 80 | −5.3 | do not show signs of promiscuity | – | –
CCn1c(CSc2nccn2C)nc2cc(C(=O)O)ccc21 [MLS000058666] | 1.2 | −5.4 | 65 | −5.1 | – | 84 | 1° FP Screen Curve class [3]: 1.2; 1° FP Screen % Inhib [3]: 41%; Total Fluor % Inhib [5]: <10%; Tau40 % Inhib [7]: 81%
CCOC(=O)c1nn(-c2ccc(OC)cc2)c(=O)c2c(N)scc12 [MLS000062428] | 2.1 | −5.0 | 94 | −5.0 | do not show signs of promiscuity | 97 | 1° FP Screen Curve class [3]: 2.2; 1° FP Screen % Inhib [3]: 46%; Total Fluor % Inhib [5]: 49%; Centrifugation % Soluble [8]: 80%; Tau40 % Inhib [7]: 64%; oligomeric tau species in post-centrifugation supernatant ([9]; eluted in column void volume): detectable oligomeric species; amount of monomeric tau in post-centrifugation supernatant ([9]; relative to untreated fibrillization reaction): appreciable increase
CN(C(=S)Nc1cccnc1)c1ccc(O)cc1 [MLS000339510] | – | −5.7 | – | −5.5 | – | – | –
CC(N)[C@H](O)c1ccc(O)c(O)c1 (stereo partly drawn) [NCGC00093795] | – | −5.5 | – | −5.7 | – | 103 | –
CC(=O)c1c(O)c(C)c(O)c(Cc2c(O)c3c(c(C(=O)/C=C/c4ccccc4)c2O)OC(C)(C)C=C3)c1O [Rottlerin] | – | – | – | – | – | – | β-lactamase inhibition [1]: 53%
CN(C)c1ccc2nc3ccc(=[N+](C)C)cc-3sc2c1 [methylene blue, reference compound] | – | – | – | – | active in a high percentage of PubChem screens | – | effect on tau-mediated tubulin polymerization [10]: significant diminution
